Experimental data from ChEMBL document CHEMBL4400542, “Epidermal Growth Factor Receptor-Targeted Multifunctional Photosensitizers for Bladder Cancer Imaging and Photodynamic Therapy” (J Med Chem, 2019).
Blank lines part the entries; values can stand above or below the compound they belong to. Calls of active or inactive are those of the source. The rule behind the calls is not given here.

Columns and labels:
[1] = system: UMUC3; assay: Photo-activated cytotoxicity against human UM-UC-3 cells assessed as reduction in cell viability preincubated for 24 hrs followed by 1 J/cm2 light irradiation and measured after 48 hrs formulated with 1% tween 80 solution by MTT assay; assay type: functional, cell-based; settings: UMUC3, light or radiation study
In short: (§1)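 Cells plated at 10k per well, allowed 24 h to adhere, then PS added in two-fold dilutions from 1 µM top for 24 h. Irradiated at 665 nm, 1.0 J/cm2 at 3.2 mW/cm2. Viability by MTT 48 h after PDT: about 2 h incubation, formazan dissolved in DMSO, absorbance at 570 nm.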

[2] = system: UMUC3; assay: Photo-activated cytotoxicity against human UM-UC-3 cells assessed as reduction in cell viability preincubated for 24 hrs followed by 1 J/cm2 light irradiation and measured after 48 hrs formulated with 2% pluronic F-127 solution by MTT assay; assay type: functional, cell-based; settings: UMUC3, light or radiation study; in short: as §1
[3] = system: T-24; assay: Photo-activated cytotoxicity against human T24 cells assessed as reduction in cell viability preincubated for 24 hrs followed by 1 J/cm2 light irradiation and measured after 48 hrs formulated with 1% tween 80 solution by MTT assay; assay type: functional, cell-based; settings: T-24, light or radiation study; in short: as §1
[4] = system: T-24; assay: Photo-activated cytotoxicity against human T24 cells assessed as reduction in cell viability preincubated for 24 hrs followed by 1 J/cm2 light irradiation and measured after 48 hrs formulated with 2% pluronic F-127 solution by MTT assay; assay type: functional, cell-based; settings: T-24, light or radiation study; in short: as §1
[5] = Drug accumulation in human UM-UC-3 cells at 500 nM formulated with 1% tween 80 solution after 24 hrs by CARY-fluorimetry; assay type: ADME, cell-based; settings: umuc3, 24 h, 0.5 µM
[6] = Drug accumulation in human UM-UC-3 cells at 500 nM formulated with 2% pluronic F-127 solution after 24 hrs by CARY-fluorimetry; assay type: ADME, cell-based; settings: umuc3, 24 h, 0.5 µM
[7] = Drug accumulation in mitochondria of human UM-UC-3 cells at 500 nM formulated with 1% tween 80 solution after 24 hrs by mitotracker red based fluorimetry; assay type: ADME; settings: umuc3, 24 h, 0.5 µM
[8] = Drug accumulation in lysosomes of human UM-UC-3 cells at 500 nM formulated with 1% tween 80 solution after 24 hrs by lysosphere green based fluorimetry; assay type: ADME, subcellular, Lysosome; settings: umuc3, 24 h, 0.5 µM
[9] = Drug accumulation in mitochondria of human UM-UC-3 cells at 500 nM formulated with 2% pluronic F-127 solution after 24 hrs by mitotracker red based fluorimetry; assay type: ADME; settings: umuc3, 24 h, 0.5 µM
[10] = Drug accumulation in lysosomes of human UM-UC-3 cells at 500 nM formulated with 2% pluronic F-127 solution after 24 hrs by lysosphere green based fluorimetry; assay type: ADME, subcellular, Lysosome; settings: umuc3, 24 h, 0.5 µM
[11] = Drug accumulation in mitochondria of human T24 cells at 500 nM formulated with 1% tween 80 solution after 24 hrs by mitotracker red based fluorimetry; assay type: ADME; settings: t-24, 24 h, 0.5 µM
[12] = Drug accumulation in lysosomes of human T24 cells at 500 nM formulated with 1% tween 80 solution after 24 hrs by lysosphere green based fluorimetry; assay type: ADME, subcellular, Lysosome; settings: t-24, 24 h, 0.5 µM
[13] = Drug accumulation in mitochondria of human T24 cells at 500 nM formulated with 2% pluronic F-127 solution after 24 hrs by mitotracker red based fluorimetry; assay type: ADME; settings: t-24, 24 h, 0.5 µM
[14] = Drug accumulation in lysosomes of human T24 cells at 500 nM formulated with 2% pluronic F-127 solution after 24 hrs by lysosphere green based fluorimetry; assay type: ADME, subcellular, Lysosome; settings: t-24, 24 h, 0.5 µM
[15] = Drug uptake in human UM-UC-3 cells assessed as increase in gray value intensity at 500 nM after 48 hrs in presence of gleevec by Hoechst 33342 staining based fluorescence microscopy; assay type: ADME, cell-based; settings: umuc3, 24 h, 0.5 µM, in the assay text read “after 24 hrs” for “after 48 hrs”
In short: (§2)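 Cells plated at 100k per well, grown to 80% confluency, refreshed, then incubated 24 h with PS at 500 nM with or without Gleevec 5 µM. Washed twice with PBS, Hoechst 33342 added, imaged by fluorescence microscopy; grey value normalized to cell number, triplicate groups and images.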

[16] = Drug uptake in human UM-UC-3 cells assessed as increase in gray value intensity at 500 nM after 48 hrs in absence of gleevec by Hoechst 33342 staining based fluorescence microscopy; assay type: ADME, cell-based; settings: umuc3, 24 h, 0.5 µM, in the assay text read “24 hrs” for “48 hrs”; in short: as §2
[17] = Drug uptake in human UM-UC-3 cells assessed as increase in gray value intensity at 1 uM pretreated for 24 hrs followed by compound washout and measured after 4 hrs by Hoechst 33342 staining based fluorescence microscopy; assay type: ADME, cell-based; settings: umuc3, 4 h
In short: (§3)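 Cells pre-incubated 24 h with free erlotinib before PS addition. Legend describes PS at 1 uM or erlotinib at 3 uM for 4 h, then three warm PBS washes. Imaged by fluorescence microscopy; grey value per field normalized to cell count, triplicate wells, each imaged in triplicate.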

[18] = Drug uptake in human T24 cells assessed as increase in gray value intensity at 1 uM pretreated for 24 hrs followed by compound washout and measured after 4 hrs by Hoechst 33342 staining based fluorescence microscopy; assay type: ADME, cell-based; settings: t-24, 4 h; in short: as §3
[19] = Drug uptake in human UM-UC-3 cells xenografted in SCID mouse at 0.47 umol/kg formulated with 2% pluronic F-127 solution and measured at 24 hrs post injection by IVIS analysis; assay type: ADME, cell-based, UMUC3; settings: in vivo
In short: (§4)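 SCID mice (3/group) bearing UMUC3 or T24 tumors of 4–5 mm injected with PS at 0.47 µmol/kg in Tween80 or Pluronic F-127. Tumor, liver and skin fluorescence followed by IVIS optical imaging (ex 675 nm, em 720) at several time points including 24 h.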

[20] = Drug uptake in human UM-UC-3 cells xenografted in SCID mouse at 0.47 umol/kg formulated with 1% tween 80 solution and measured at 24 hrs post injection by IVIS analysis; assay type: ADME, cell-based, UMUC3; settings: in vivo; in short: as §4
[21] = Drug uptake in human T24 cells xenografted in SCID mouse at 0.47 umol/kg formulated with 2% pluronic F-127 solution and measured at 24 hrs post injection by IVIS analysis; assay type: ADME, cell-based, T-24; settings: in vivo; in short: as §4
[22] = Drug uptake in human T24 cells xenografted in SCID mouse at 0.47 umol/kg formulated with 1% tween 80 solution and measured at 24 hrs post injection by IVIS analysis; assay type: ADME, cell-based, T-24; settings: in vivo; in short: as §4
[23] = system: UMUC3; assay: Anti-tumor activity against human UM-UC-3 cells xenografted in SCID mouse assessed as tumor cure at 0.47 umol/kg, iv in presence of 135 J/cm2 light irradiation at 24 hrs post injection and measured at day 60; assay type: functional
In short: (§5)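 UMUC-3 cells implanted in right flank of SCID mice; at 4–5 mm tumors, PS given i.v. at 0.47 µmol/kg. Tumors exposed to 665 nm light, 135 J/cm2 at 75 mW/cm2, 24 h post-injection. Tumor regrowth monitored daily; mice euthanized at >400 mm3; tumor-free status scored at day 60.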

[24] = system: UMUC3; assay: Induction of oxidative stress in human UM-UC-3 cells assessed as increase in ROS production at 1 uM in presence of 1 J/cm2 light irradiation and measured at 20 min post light exposure by DCFDA-fluorescence based assay relative to control; assay type: functional
In short: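 UMUC3 cells at 10k per well; after 24 h, PS added at 1 µM for 24 h (Tween80 formulation). DCFDA 1 µM for 20 min, fluorescence read (ex 492, em 517). Then 665 nm light, 1 J total at 3.2 mW/cm2, and read again. No-DCFDA background subtracted; 0.05% H2O2 control wells.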

[25] = Stability at -4 degC for 2 months; assay type: physicochemical; settings: 1461 h
In short: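 Photosensitizer formulations in Tween80 or Pluronic F-127 were stored at -4 °C, alongside a -20 °C set, for two months. Stability was judged by visible precipitation and change in pH.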

[26] = Stability at -20 degC for 2 months; assay type: physicochemical; settings: 1461 h
In short: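 Formulated PS stored at -4 °C or -20 °C for two months; checked for precipitation and pH change.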

[27] = system: T-24; assay: Induction of apoptosis in human T24 cells assessed as increase in apoptotic cells at 1 uM in absence of light by Annexin V/propidium iodide-staining based flow cytometry; assay type: cell-based; settings: t-24, 1 µM
[28] = system: UMUC3; assay: Induction of apoptosis in human UM-UC-3 cells assessed as increase in apoptotic cells at 1 uM in absence of light by Annexin V/propidium iodide-staining based flow cytometry; assay type: cell-based; settings: umuc3, 1 µM
[29] = system: UMUC3; assay: Induction of apoptosis in human UM-UC-3 cells assessed as increase in necrotic cells at 1 uM in presence of light by Annexin V/propidium iodide-stining based flow cytometry; assay type: functional, cell-based
[30] = system: UMUC3; assay: Induction of apoptosis in human UM-UC-3 cells assessed as increase in apoptotic cells at 1 uM in presence of light by Annexin V/propidium iodide-stining based flow cytometry; assay type: functional, cell-based
[31] = system: T-24; assay: Induction of apoptosis in human T24 cells assessed as increase in apoptotic cells at 100 nM in presence of light by Annexin V/propidium iodide-stining based flow cytometry; assay type: functional, cell-based
[32] = target: Epidermal growth factor receptor (Homo sapiens) (UniProt P00533); assay: Inhibition of EGFR autophosphorylation at Ty1068 in human UM-UC-3 cells at 1 uM followed by PDT and measured after 24 hrs by Western blot analysis; assay type: cell-based
Sequence of Epidermal growth factor receptor (Homo sapiens) (P00533 whole entry): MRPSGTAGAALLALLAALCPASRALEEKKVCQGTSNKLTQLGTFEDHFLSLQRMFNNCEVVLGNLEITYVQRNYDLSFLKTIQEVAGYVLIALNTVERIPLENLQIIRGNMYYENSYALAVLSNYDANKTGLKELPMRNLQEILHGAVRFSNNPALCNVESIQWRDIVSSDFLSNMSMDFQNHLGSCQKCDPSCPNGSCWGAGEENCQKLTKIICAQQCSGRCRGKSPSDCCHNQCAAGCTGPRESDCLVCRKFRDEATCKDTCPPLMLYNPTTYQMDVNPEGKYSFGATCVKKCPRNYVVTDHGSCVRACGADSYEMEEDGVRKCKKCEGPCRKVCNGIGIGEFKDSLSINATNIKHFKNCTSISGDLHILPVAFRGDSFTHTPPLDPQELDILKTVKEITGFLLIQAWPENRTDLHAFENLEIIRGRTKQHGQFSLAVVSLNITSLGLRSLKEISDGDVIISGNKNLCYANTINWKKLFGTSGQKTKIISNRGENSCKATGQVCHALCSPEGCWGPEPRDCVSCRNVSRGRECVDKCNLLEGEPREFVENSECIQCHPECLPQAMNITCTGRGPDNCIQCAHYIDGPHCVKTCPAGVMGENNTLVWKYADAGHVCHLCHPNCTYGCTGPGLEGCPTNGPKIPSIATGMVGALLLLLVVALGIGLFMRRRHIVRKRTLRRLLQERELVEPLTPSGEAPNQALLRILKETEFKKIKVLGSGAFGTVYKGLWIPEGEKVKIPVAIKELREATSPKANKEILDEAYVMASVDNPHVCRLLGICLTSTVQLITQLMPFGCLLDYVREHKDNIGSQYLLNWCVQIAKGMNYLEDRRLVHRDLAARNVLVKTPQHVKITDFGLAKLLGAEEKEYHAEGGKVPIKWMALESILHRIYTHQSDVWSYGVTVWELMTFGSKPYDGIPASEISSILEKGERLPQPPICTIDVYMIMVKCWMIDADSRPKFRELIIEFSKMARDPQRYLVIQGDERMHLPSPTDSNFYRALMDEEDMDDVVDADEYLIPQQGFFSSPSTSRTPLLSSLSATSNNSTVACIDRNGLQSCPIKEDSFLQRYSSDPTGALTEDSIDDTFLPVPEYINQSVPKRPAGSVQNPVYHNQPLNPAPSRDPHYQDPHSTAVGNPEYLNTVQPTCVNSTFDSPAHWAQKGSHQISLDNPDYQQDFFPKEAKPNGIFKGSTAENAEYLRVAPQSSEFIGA

[33] = target: Epidermal growth factor receptor (Homo sapiens) (UniProt P00533); assay: Inhibition of EGFR autophosphorylation at Ty1068 in human T24 cells at 1 uM followed by PDT and measured after 24 hrs by Western blot analysis; assay type: cell-based
[34] = target: Epidermal growth factor receptor (Homo sapiens) (UniProt P00533); assay: Inhibition of EGFR autophosphorylation at Ty1068 in human UM-UC-3 cells at 100 nM followed by PDT and measured after 24 hrs by Western blot analysis; assay type: cell-based
[35] = system: T-24; assay: Induction of apoptosis in human T24 cells assessed as increase in apoptotic cells at 1 uM in presence of light by Annexin V/propidium iodide-stining based flow cytometry; assay type: functional, cell-based
[36] = system: T-24; assay: Induction of apoptosis in human T24 cells assessed as increase in necrotic cells at 1 uM in presence of light by Annexin V/propidium iodide-stining based flow cytometry; assay type: functional, cell-based
[37] = system: UMUC3; assay: Induction of apoptosis in human UM-UC-3 cells assessed as increase in apoptotic cells at 100 nM in presence of light by Annexin V/propidium iodide-stining based flow cytometry; assay type: functional, cell-based
[38] = system: UMUC3; assay: Induction of apoptosis in human UM-UC-3 cells assessed as increase in necrotic cells at 100 nM in presence of light by Annexin V/propidium iodide-stining based flow cytometry; assay type: functional, cell-based
[39] = system: UMUC3; assay: Anti-tumor activity against human UM-UC-3 cells xenografted in SCID mouse at 0.47 umol/kg, iv in presence of 135 J/cm2 light irradiation at 24 hrs post injection and measured every day till day 60; assay type: functional, organism-based; in short: as §5
[40] = system: UMUC3; assay: Anti-tumor activity against human UM-UC-3 cells xenografted in SCID mouse assessed as tumor necrosis at 0.47 umol/kg, iv in presence of 135 J/cm2 light irradiation at 24 hrs post injection and measured at 72 hrs post light exposure; assay type: functional, organism-based
[41] = Induction of singlet oxygen generation in deaerated toluene at 670 nm assessed as rate of singlet decay by femtosecond transient absorption spectroscopy; assay type: functional
[42] = Induction of singlet oxygen generation in deaerated toluene at 670 nm assessed as singlet decay life time by femtosecond transient absorption spectroscopy; assay type: functional
[43] = Induction of singlet oxygen generation in Ar-saturated toluene solution at 670 nm assessed as decay rate constant of triplet excited state by femtosecond transient absorption spectroscopy; assay type: functional
[44] = Induction of singlet oxygen generation in oxygen-saturated toluene solution at 670 nm assessed as decay rate constant of triplet excited state by femtosecond transient absorption spectroscopy; assay type: functional
[45] = Induction of singlet oxygen generation assessed as energy transfer from the triplet chlorins to oxygen by femtosecond transient absorption spectroscopy; assay type: functional

Drug uptake [5]: Active
Drug uptake [6]: Active
Drug uptake [7]: Active
Drug uptake [8]: Active
Drug uptake [9]: Active
Drug uptake [10]: Active
Drug uptake [11]: Active
Drug uptake [12]: Active
Drug uptake [13]: Active
Drug uptake [14]: Active
Drug uptake [15]: Not Active
Drug uptake [16]: Not Active
Drug uptake [17]: Not Active
Drug uptake [18]: Active
Drug uptake [19]: Active
Drug uptake [20]: Active
Drug uptake [21]: Active
Drug uptake [22]: Active
Stability [25]: Stable
Stability [26]: Stable
SMILES: CCC1=C(C)c2cc3[nH]c(cc4nc(c5c6[nH]c(cc1n2)c(C)c6C(=O)C5)[C@@H](CCC(=O)NCc1cccc(C#Cc2cccc(Nc5ncnc6cc(OCCOC)c(OCCOC)cc56)c2)c1)[C@@H]4C)c(C)c3C(C)OCc1cccc([127I])c1 (stereo not given in full)
IC50 [1]: 36.4 nM
IC50 [2]: 58.4 nM
IC50 [3]: 137 nM
IC50 [4]: 315 nM
Activity [23]: 55%
fold change (FC) [24]: 4.5
Activity [27]: Non-Toxic
Activity [28]: Non-Toxic

inhibition [32]: Active
inhibition [33]: Active
inhibition [34]: Active
SMILES: CCC1=C(C)c2cc3[nH]c(cc4nc(c5c6[nH]c(cc1n2)c(C)c6C(=O)C5)[C@@H](CCC(=O)NCc1cccc(C#Cc2cccc(Nc5ncnc6cc(OCCOC)c(OCCOC)cc56)c2)c1)[C@@H]4C)c(C)c3C(C)OCc1cccc(I)c1 (stereo not given in full)
Activity [29]: Active
Activity [30]: Active
Activity [31]: inactive
Activity [35]: Active
Activity [36]: Active
Activity [37]: Active
Activity [38]: Active
Activity [39]: Active
Activity [40]: Active
K [41]: 7.5 ×10⁹ /s
Time [42]: 133 pS
K [43]: 9.8 ×10⁴ /s
K [44]: 2.07 ×10⁵ /s
K [45]: 1.03 ×10¹⁰ /M/s
